According to ChEMBL document CHEMBL1146533, “Antimicrobial and antiparasitic (+)-trans-hexahydrodibenzopyrans and analogues from Machaerium multiflorum” (J Nat Prod, 2003):
Converted amounts (≈) assume the structure as drawn. The source made the active and inactive calls. The calls are words filed in the database; no cut-off is given here.

Legend:
Cryptococcus neoformans = assay: Antimicrobial activity against Cryptococcus neoformans ATCC 90113 by modified NCCLS method; format: functional, organism-based
Staphylococcus aureus [1] = assay: Antimicrobial activity against methicillin-resistant Staphylococcus aureus ATCC 43300 by modified NCCLS method; format: functional, organism-based
Aspergillus fumigatus [2] = assay: Antimicrobial activity against Aspergillus fumigatus ATCC 90906 by modified NCCLS method; format: functional, organism-based
[3] = system: Mycobacterium intracellulare; assay: Antimicrobial activity against Mycobacterium intracellular at 50 ug/mL by Alamar blue assay; format: functional
Aspergillus fumigatus [4] = assay: Antimicrobial activity against Aspergillus fumigatus ATCC 90906 at 50 ug/mL by modified NCCLS method; format: functional, organism-based
[5] = system: Mycobacterium intracellulare; assay: Antimicrobial activity against Mycobacterium intracellular by Alamar blue assay; format: functional, organism-based
Staphylococcus aureus [6] = assay: Antimicrobial activity against Staphylococcus aureus ATCC 29213 by modified NCCLS method; format: functional, organism-based
Candida albicans [7] = assay: Antifungal activity against Candida albicans ATCC 90028 at 50 ug/mL by modified NCCLS method; format: functional, organism-based
Candida albicans [8] = assay: Antimicrobial activity against Candida albicans ATCC 90028 by modified NCCLS method; format: functional, organism-based
Leishmania donovani = assay: Antileishmanial activity against Leishmania donovani promastigotes after 72 hrs; format: functional, organism-based
Plasmodium falciparum [9] = assay: Antimalarial activity against chloroquine-sensitive Plasmodium falciparum D6; format: functional, organism-based
Plasmodium falciparum [10] = assay: Antimalarial activity against chloroquine-resistant Plasmodium falciparum W2; format: functional, organism-based
[11] = Selectivity index, ratio of IC50 for african green monkey (Cercopithecus aethiops) Vero cells to IC50 for chloroquine-sensitive Plasmodium falciparum D6; format: toxicity, cell-based; details: read-out: Ratio IC50
Procedure, shortened: (§1)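 Selectivity index calculated as IC50 in Vero cells divided by IC50 against P. falciparum.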

Vero = assay: Cytotoxicity against african green monkey Vero cells at 4.7 ug/mL; format: cell-based; details: chlorocebus sabaeus
[12] = Selectivity index, ratio of IC50 for african green monkey (Cercopithecus aethiops) Vero cells to IC50 for chloroquine-sensitive Plasmodium falciparum W2; format: toxicity, cell-based; details: read-out: Ratio IC50; procedure, shortened: as §1

Row | SMILES | IC50 (Cryptococcus neoformans) | IC50 (Staphylococcus aureus [1]) | MBC (Staphylococcus aureus [1]) | MIC (Staphylococcus aureus [1]) | MIC (Aspergillus fumigatus [2]) | Activity (Aspergillus fumigatus [4]) | IC50 [5] | MIC [5] | IC50 (Staphylococcus aureus [6]) | MBC (Staphylococcus aureus [6]) | MIC (Staphylococcus aureus [6]) | IC50 (Candida albicans [8]) | MIC (Candida albicans [8]) | IC50 (Leishmania donovani) | IC90 (Leishmania donovani) | IC50 (Plasmodium falciparum [9]) | IC50 (Plasmodium falciparum [10]) | selectivity ratio [11] | Activity (Vero) | selectivity ratio [12] | further results
1 | C=C(C)[C@H]1CC[C@H](C)C[C@@H]1c1c(O)cc(/C=C/c2ccccc2)cc1O [MACHAERIDIOL A] | 15 µg/mL (≈ 43 µM) | 1 µg/mL (≈ 2.87 µM) | 3.13 µg/mL (≈ 8.98 µM) | 1.56 µg/mL (≈ 4.48 µM) | 12.5 µg/mL (≈ 35.9 µM) | inactive | 7 µg/mL (≈ 20.1 µM) | 12.5 µg/mL (≈ 35.9 µM) | 1 µg/mL (≈ 2.87 µM) | 3.13 µg/mL (≈ 8.98 µM) | 1.56 µg/mL (≈ 4.48 µM) | 3.5 µg/mL (≈ 10 µM) | 50 µg/mL (≈ 143 µM) | – | – | – | – | – | – | – | Activity (Cryptococcus neoformans): inactive; MBC [3]: 50 µg/mL (≈ 143 µM); Activity (Candida albicans [7]): inactive
2 | N=C(N)c1ccc(OCCCCCOc2ccc(C(=N)N)cc2)cc1 [PENTAMIDINE] | – | – | – | – | – | – | – | – | – | – | – | – | – | 0.42 µg/mL (≈ 1.23 µM) | 1.5 µg/mL (≈ 4.41 µM) | – | – | – | – | – | –
3 | C=C(C)[C@H]1CC[C@H](C)C[C@@H]1c1c(O)cc(-c2cc3ccccc3o2)cc1O [MACHAERIDIOL C] | 25 µg/mL (≈ 69 µM) | 3.5 µg/mL (≈ 9.66 µM) | 12.5 µg/mL (≈ 34.5 µM) | 6.25 µg/mL (≈ 17.2 µM) | – | – | 10 µg/mL (≈ 27.6 µM) | 25 µg/mL (≈ 69 µM) | 3 µg/mL (≈ 8.28 µM) | 12.5 µg/mL (≈ 34.5 µM) | 6.25 µg/mL (≈ 17.2 µM) | 45 µg/mL (≈ 124 µM) | – | 3 µg/mL (≈ 8.28 µM) | 10 µg/mL (≈ 27.6 µM) | 3.3 µg/mL (≈ 9.1 µM) | 2.5 µg/mL (≈ 6.9 µM) | > 1.4 | Non-toxic | > 1.9 | Activity (Aspergillus fumigatus [2]): inactive; Activity [3]: inactive
4 | C[C@@H]1[C@H](O)[C@@H](C)/C=C/C=C/C=C/C=C/C=C/C=C/C=C/[C@H](O[C@@H]2O[C@H](C)[C@@H](O)[C@H](N)[C@@H]2O)C[C@@H]2O[C@](O)(C[C@@H](O)C[C@@H](O)[C@H](O)CC[C@@H](O)C[C@@H](O)CC(=O)O[C@H]1C)C[C@H](O)[C@H]2C(=O)O [AMPHOTERICIN B] | – | – | – | – | 1.25 µg/mL (≈ 1.35 µM) | – | – | – | – | – | – | – | 0.31 µg/mL (≈ 0.335 µM) | – | – | – | – | – | – | – | MIC (Cryptococcus neoformans): 0.63 µg/mL (≈ 0.682 µM)
5 | C[C@@H]1C[C@@H]2c3c(O)cc(-c4cc5ccccc5o4)cc3OC(C)(C)[C@H]2C[C@H]1O [MACHAERIOL D] | – | 30 µg/mL (≈ 79.3 µM) | – | – | – | – | – | – | 25 µg/mL (≈ 66.1 µM) | – | 50 µg/mL (≈ 132 µM) | – | – | – | – | – | – | – | – | – | Activity (Cryptococcus neoformans): inactive; Activity (Staphylococcus aureus [1]): inactive; Activity (Aspergillus fumigatus [2]): inactive; Activity [5]: inactive; Activity (Candida albicans [8]): inactive
6 | C[C@H]1CC[C@H]2[C@H](C1)c1c(O)cc(/C=C/c3ccccc3O)cc1OC2(C)C [MACHAERIOL C] | 40 µg/mL (≈ 110 µM) | 0.7 µg/mL (≈ 1.92 µM) | 12.5 µg/mL (≈ 34.3 µM) | 1.56 µg/mL (≈ 4.28 µM) | 100 µg/mL (≈ 274 µM) | inactive | 20 µg/mL (≈ 54.9 µM) | – | 0.65 µg/mL (≈ 1.78 µM) | 6.25 µg/mL (≈ 17.1 µM) | 1.56 µg/mL (≈ 4.28 µM) | 20 µg/mL (≈ 54.9 µM) | – | 6 µg/mL (≈ 16.5 µM) | 12 µg/mL (≈ 32.9 µM) | 3 µg/mL (≈ 8.23 µM) | 3.7 µg/mL (≈ 10.2 µM) | 1.6 | Non-toxic | 1.3 | –
7 | O=C(O)c1cn(C2CC2)c2cc(N3CCNCC3)c(F)cc2c1=O [CIPROFLOXACIN] | – | – | 0.31 µg/mL (≈ 0.936 µM) | 0.31 µg/mL (≈ 0.936 µM) | – | – | 0.45 µg/mL (≈ 1.36 µM) | 0.63 µg/mL (≈ 1.9 µM) | 0.15 µg/mL (≈ 0.453 µM) | – | – | – | – | – | – | – | – | – | – | – | –
8 | C=C(C)[C@H]1CC[C@H](C)C[C@@H]1c1c(O)cc(/C=C/c2ccccc2O)cc1O [MACHAERIDIOL B] | 3.5 µg/mL (≈ 9.6 µM) | 2 µg/mL (≈ 5.49 µM) | 6.25 µg/mL (≈ 17.1 µM) | 6.25 µg/mL (≈ 17.1 µM) | 10 µg/mL (≈ 27.4 µM) | inactive | – | – | 2.6 µg/mL (≈ 7.13 µM) | 6.25 µg/mL (≈ 17.1 µM) | 6.25 µg/mL (≈ 17.1 µM) | 2 µg/mL (≈ 5.49 µM) | 6.25 µg/mL (≈ 17.1 µM) | 0.9 µg/mL (≈ 2.47 µM) | 8 µg/mL (≈ 21.9 µM) | 0.64 µg/mL (≈ 1.76 µM) | 0.22 µg/mL (≈ 0.604 µM) | > 7.4 | Non-toxic | > 22 | Activity [5]: inactive; Activity (Candida albicans [7]): inactive
